Laboratory results: the RNAGym collection of RNA variant scans (doi:10.1038/nmeth.2970)

B1: NELF-E aptamer (parent)
chain: CCCAACGACUGCCGAGCGAGAUUACGCUUGAGCGCCCCACUGAGGAUGCCCACGGGCGAUUGGGGCACGG

Variants of: B1
Assay: HiTS-RAP
Conditions: with NELF-E (Drosophila)
Method in brief: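 Aptamer DNA templates bearing a T7 promoter and a ter site were sequenced on an Illumina GAIIx flowcell. T7 RNA polymerase then transcribed them in situ, and GST-Tus halted transcription over 30 minutes at 37°C. After a 30-minute room-temperature equilibration with NELF-E-mOrange at 0.064 to 1000 nM in HEPES binding buffer, clusters were imaged, using only the first binding curve. Intensities normalised to sequencing intensity were averaged per sequence and fitted with weighted Hill fits to give Kd, retaining only fits whose variance stayed under 1,000,000.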

| Variant | Kd |
| --- | --- |
| U23G C37A | 13.4 nM |
| U23G C37U | 13.8 nM |
| C13G U60C | 8.4 nM |
| C13G U60G | 5.12 nM |
| U22G A67G | 5.48 nM |
| U23G G54A | 14.4 nM |
| A5U G11U | 6.52 nM |
| C9G C51U | 8.2 nM |
| C9G C51A | 8.9 nM |
| A4G U60C | 9.89 nM |
| G11U U61C | 64.3 nM |
| A5U U28G | 7.17 nM |
| A24G G54A | 11.9 nM |
| U10G G62A | 16.9 nM |
| A5U A24G | 6.39 nM |
| A19G G55A | 7.92 nM |
| A5U C25G | 6.13 nM |
| G69U | 5.33 nM |
| A4U G63U | 11.1 nM |
| A4U G63A | 13.6 nM |
| G11A | 5.29 nM |
| G18A U41G | 4.87 nM |
| A4U G11A | 4.95 nM |
| U61A | 28.4 nM |

| Variant | Kd |
| --- | --- |
| A5G A59G | 29.5 nM |
| U10G G11C | 5.59 nM |
| C13G G65A | 5.31 nM |
| A24G G65A | 5.2 nM |
| U23G A46U | 69.3 nM |
| U23G A46G | 59.5 nM |
| C13U U22G | 5.14 nM |
| A8G G16U | 6.76 nM |
| C13G G48A | 11 nM |
| C6A U23G | 7.03 nM |
| C13G G18A | 5.31 nM |
| C6G U29C | 4.69 nM |
| A31U | 5.92 nM |
| C9G A67U | 8.77 nM |
| G11U U28C | 9.24 nM |
| A4G G56A | 9.42 nM |
| U41G G65A | 6.9 nM |
| U41G G65U | 6 nM |
| A4G G20U | 7.1 nM |
| A4G C6A | 6.8 nM |
| A4G C6U | 6.08 nM |
| U10A A31G | 9.84 nM |
| G14U G34A | 6.18 nM |
| G14U G34U | 5.16 nM |

| Variant | Kd |
| --- | --- |
| G20U A39G | 10.9 nM |
| A4G G55A | 8.61 nM |
| U10G C36U | 6.99 nM |
| U22G A24U | 7.45 nM |
| C6U C13G | 5.6 nM |
| U10G U29C | 4.67 nM |
| C9G G20U | 7.26 nM |
| A8U C12U | 5.4 nM |
| C25A | 4.89 nM |
| U10G G56A | 9.45 nM |
| A8U A19U | 6.78 nM |
| A8C U23G | 7.61 nM |
| C17U A31G | 5.15 nM |
| C25U U41G | 6.6 nM |
| C17U G34A | 5.49 nM |
| G20U U28C | 9.17 nM |
| C9G C12U | 5.9 nM |
| C27U U29G | 4.7 nM |
| U23G G55C | 6.97 nM |
| U10G G20A | 5.57 nM |
| C6U U22G | 5.57 nM |
| C6G G55U | 6.23 nM |
| C6U A15U | 6.25 nM |
| A4U C9U | 5.8 nM |

| Variant | Kd |
| --- | --- |
| C6G G58U | 6.94 nM |
| A8U | 5.54 nM |
| C13G G32A | 4.64 nM |
| G14U C17U | 6.1 nM |
| G14U C17G | 6.27 nM |
| G20A U23G | 5.94 nM |
| A8U A46G | 50 nM |
| U10G G65U | 6.08 nM |
| G14U G20U | 6.93 nM |
| U23G C36U | 8.06 nM |
| A4U C12U | 5.44 nM |
| C9G C13G | 5.48 nM |
| U22G G62A | 18.2 nM |
| A24G G44A | 18.5 nM |
| C9G G32A | 4.88 nM |
| U10G C13U | 4.7 nM |
| U10G C13G | 4.78 nM |
| A8G U23C | 4.62 nM |
| A8C C13G | 6.73 nM |
| A19G A46G | 20.6 nM |
| A4U A24G | 6.45 nM |
| A5U G64A | 8.76 nM |
| A8U A39U | 28.6 nM |
| A4U A31U | 7.69 nM |

| Variant | Kd |
| --- | --- |
| A4G C37U | 13.2 nM |
| A4G A8G | 5.83 nM |
| U22G U47G | 7.29 nM |
| A8U C40G | 8.55 nM |
| A39G G63A | 87.1 nM |
| C53U G64A | 4.84 nM |
| C17G U41G | 4.85 nM |
| U29A C37U | 7.5 nM |
| A8U C37A | 22.1 nM |
| C36A G64A | 14.3 nM |
| A5U U23G | 6.01 nM |
| C13G G55C | 7.94 nM |
| G11U A39U | 21.3 nM |
| G11U A39G | 11.4 nM |
| C6G G42U | 13.8 nM |
| G42A | 49.4 nM |
| U10G A19G | 5.12 nM |
| C9G G45U | 5.69 nM |
| C12U A39G | 6.76 nM |
| A8G U22G | 5.75 nM |
| G11A U41G | 6.14 nM |
| C6G C13U | 4.96 nM |
| G14A C17G | 5.98 nM |
| C6U A19G | 6.06 nM |

| Variant | Kd |
| --- | --- |
| A5G A8U | 6.29 nM |
| G20U G54A | 20.1 nM |
| C17G C57U | 5.45 nM |
| U22C | 4.53 nM |
| G14A A19U | 4.56 nM |
| G7U G56U | 7.83 nM |
| G7U G56A | 9.43 nM |
| A24G A39U | 29.5 nM |
| A24G C37G | 7.93 nM |
| A8U G44U | 25.7 nM |
| G64A A67U | 35.5 nM |
| C49A | 20.6 nM |
| U23G | 4.99 nM |
| A4U G62A | 13.5 nM |
| G20A U29G | 4.98 nM |
| C9G U23C | 4.37 nM |
| C9G U23G | 5.35 nM |
| A8G U41G | 6.37 nM |
| A8U C13U | 4.96 nM |
| C6U G34A | 6.54 nM |
| G18A U29G | 5.68 nM |
| C13U G54A | 8.87 nM |
| U29G U47A | 11.1 nM |
| C17U U41G | 5.63 nM |

| Variant | Kd |
| --- | --- |
| G18U A24G | 5.98 nM |
| U23G C40U | 135 nM |
| A4U C17U | 5.01 nM |
| C12G G14A | 5.91 nM |
| A19G A39U | 31.1 nM |
| A8G A15G | 6.29 nM |
| C13U U23G | 4.9 nM |
| U29G G64C | 5.11 nM |
| U29G G64U | 6.21 nM |
| G16A U29G | 5.1 nM |
| U41G C50U | 13.8 nM |
| G7A U23G | 5.95 nM |
| C6G G7U | 5.56 nM |
| G14U G64A | 6.6 nM |
| C6G C49U | 20.2 nM |
| C6G C49G | 8.75 nM |
| C17A U23G | 5.06 nM |
| A43G G44U | 5.97 nM |
| U10G C57U | 5.61 nM |
| A5U G55U | 8.79 nM |
| C6G A15U | 6.24 nM |
| C6U G54A | 14.5 nM |
| A52U G63U | 42.2 nM |
